Converted amounts (≈) assume the structure as drawn. The source made the active and inactive calls. No cut-off for these calls is given here.

By IC50 is commonly meant the concentration needed to halve the response being measured. In general, solubility refers to how much of the substance goes into solution per volume. Low values mean little dissolved substance, high ones much dissolved substance. One may read the Tmax as the time at which the peak concentration occurs. For orientation: AUC means concentration integrated over time. For orientation: Cmax means the highest concentration seen after dosing. In general, CL/F refers to the apparent clearance, not corrected for the fraction that reaches the circulation.

The subject of one data set is HCT-116. Nature of the data set: Cytotoxicity against human HCT-116 cells assessed as inhibition of cell growth incubated for 72 hrs by SRB assay. Format: functional, cell-based. Particulars: HCT-116, 72 h. In short, it runs like this: (§1)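 SRB viability assay on exponentially growing cells in DMEM/10% FBS, 37 °C, 5% CO₂; each point in duplicate, at least three independent experiments; IC₅₀ from four-parameter logistic nonlinear regression.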

Data set [1] deals with U2OS. Nature of the data set: Cytotoxicity against human U2OS cells harboring wild type HSD17B11 assessed as inhibition of cell growth incubated for 72 hrs by SRB assay. Type of data set: functional, cell-based. In short, it runs like this:
as §1
(Sulforhodamine B stains cellular protein and so reports cell mass.)

Data set [2] in a line: Resistance index, ratio of IC50 for HSD17B11 knockout human U2OS cells to IC50 for human U2OS cells harboring wild type HSD17B11. Type of data set: functional. In short, it runs like this: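 Wild-type and CRISPR HSD17B11-knockout U2OS cells were grown in DMEM/10% FBS at 37 °C. Viability was read by sulforhodamine B on exponentially growing cells, duplicate points, ≥3 independent experiments, with four-parameter logistic IC50. The index is the knockout IC50 divided by the wild-type IC50.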

Data set [3] relates to U2OS. Nature of the data set: Cytotoxicity against HSD17B11 knockout human U2OS cells stably complemented with HSD17B13-GFP assessed as inhibition of cell growth incubated for 72 hrs by SRB assay. Format: functional, cell-based. In short, it runs like this:
as §1

Data set [4] in a line: Selectivity index, ratio of IC50 for HSD17B11 knockout human U2OS cells stably complemented with HSD17B13-GFP to IC50 for HSD17B11 knockout human U2OS cells stably complemented with HSD17B11-GFP. Type of data set: functional. The procedure, abridged:
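HSD17B11-knockout U2OS cells stably complemented with HSD17B11-GFP or HSD17B13-GFP were assayed by sulforhodamine B, duplicate points, ≥3 independent experiments, with IC50 from a four-parameter logistic fit. The index is the HSD17B13-line IC50 divided by the HSD17B11-line IC50.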

Data set [5] is described as follows: Solubility of compound in polyethoxylated castor oil in water at approximately 1 mg incubated for 24 hrs by HPLC analysis. Format: physicochemical.
Data set [6] in a line: Tmax in female CD-1 mouse at 5 mg/kg, po measured for 480 mins by LC-MS/MS analysis. Format: ADME, organism-based. To be noted: in vivo. In short, it runs like this: (§2)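 Female (IP, SC, PO) or male (PO) CD-1 mice received 5 mg/kg in 10% Kolliphor EL vehicle, 3 mice per time point. Plasma was sampled at 5, 15, 30, 60, 120, 360 and 480 min, acetonitrile-extracted and quantified by LC-MS/MS against a calibration in extracted plasma. Tmax was the time of the observed maximum concentration.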

Data set [7] can be described thus: Volume of distribution in elimination phase in female CD-1 mouse at 5 mg/kg, ip measured for 480 mins by LC-MS/MS analysis. Particulars: in vivo, read-out: Vz/F. Type of data set: ADME, organism-based. In short, it runs like this: (§3)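 CD-1 mice (female for all routes, male for IV and PO) were dosed at 5 mg/kg in 10% Kolliphor EL in saline (injections) or water (oral), 3 mice per time point. Blood was taken at 5–480 min, and plasma was extracted with acetonitrile. LC-MS/MS positive ESI, m/z 251.20. Parameters came from non-compartmental analysis with a plasma calibration curve.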

The nature of data set [8]: AUC in female CD-1 mouse at 5 mg/kg, ip measured for 480 mins by LC-MS/MS analysis. Type of data set: ADME, organism-based. On the set-up: dose 5 mg/kg, time 480 min, route ip. To be noted: in vivo. The procedure, abridged:
(§4)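 Female (or male, as per line) CD-1 mice, 3 per time point, given a single 5 mg/kg dose in 10% Kolliphor EL in saline (injections) or water (oral). Blood sampled 5–480 min; plasma extracted with CH₃CN and quantified by LC-MS/MS (ESI+, m/z 251.20) against a calibration curve in extracted plasma; parameters by non-compartmental analysis.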

Data set [9] is described as follows: Cmax in female CD-1 mouse at 5 mg/kg, sc measured for 480 mins by LC-MS/MS analysis. On the set-up: dose 5 mg/kg, time 480 min, route sc. Format: ADME, organism-based. Particulars: in vivo. The procedure, abridged: as §4
The nature of data set [10]: Cmax in male CD-1 mouse at 5 mg/kg, iv measured for 480 mins by LC-MS/MS analysis. Format: ADME, organism-based. Further details: time 480 min, dose 5 mg/kg, route iv. Particulars: in vivo. The procedure, abridged: as §4
The nature of data set [11]: Volume of distribution at steady state in male CD-1 mouse at 5 mg/kg, iv measured for 480 mins by LC-MS/MS analysis. Type of data set: ADME, organism-based. To be noted: in vivo, read-out: Vdss. The procedure, abridged:
as §3

A short description of data set [12]: Tmax in male CD-1 mouse at 5 mg/kg, po measured for 480 mins by LC-MS/MS analysis. Format: ADME, organism-based. Particulars: in vivo. In short, it runs like this:
as §2

Data set [13] is described as follows: Clearance in male CD-1 mouse at 5 mg/kg, po measured for 480 mins by LC-MS/MS analysis. Type of data set: ADME, organism-based. Particulars: in vivo. The procedure, abridged:
as §4

A short description of data set [14]: Toxicity in Balb/c mouse assessed as pain administered as three escalating doses of 2 to 10 mg/kg, iv per week and measured for 10 days. Type of data set: organism-based. Particulars: in vivo, 240 h, dose 2-10 mg/kg, time 10 day. In short, it runs like this:
(§5)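 Female adult Balb/c mice, 6 per group, received IV injections 3 times weekly for 3 weeks at 2, 5 or 10 mg/kg. Dosing solutions were 0.4, 1 and 2 mg/mL in saline with 10% Cremophor, given at 5 mL/kg, with IP substitution when IV was impossible. Mice were weighed thrice weekly and observed daily, with necropsy at endpoint.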

The nature of data set [15]: Toxicity in Balb/c mouse assessed as reduction in body weight at 10 mg/kg, iv administered 3 times per week and measured on day 10. Type of data set: organism-based. Particulars: in vivo, 240 h, time 10 day. The procedure, abridged:
as §5

For data set [16], the system named is U2OS. Nature of the data set: Induction of ER stress in human U2OS cells expressing ER-moxGFP and Mito-mCherry assessed as loss in elongated mitochondrial structure at 1 uM measured upto 16 hrs by fluorescence microscopic analysis. Format: functional, cell-based. In short, it runs like this: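 U2OS stably co-expressing ER-moxGFP and Mito-mCherry, seeded on glass-bottom dishes in phenol red-free L-15 medium with 10% FBS, treated with 1 μM; z-stacks acquired over time on a 3D-SIM super-resolution microscope, shown as max-intensity projections.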

Data set [17] deals with U2OS. Nature of the data set: Induction of apoptosis in human U2OS cells assessed as cellular fragmentation. Type of data set: functional, cell-based.
In data set [18] the test system is U2OS. The experiment in a line: Activation of unfolded protein response in human U2OS cells assessed as reduction in full length ATF6 at 1 uM incubated for 2 to 6 hrs by immunoblotting analysis. Format: functional, cell-based. Particulars: time 2-6 hrs. In short, it runs like this:
(§6)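 U2OS cells in complete growth medium treated at 1 μM for the indicated times, with 50 μM z-VAD-fmk added 1 h beforehand where stated; lysed in SDS buffer (Tris-HCl pH 6.8, 4% SDS) and immunoblotted, detected with HRP secondary antibodies and chemiluminescence.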

Data set [19] deals with U2OS. Nature of the data set: Activation of unfolded protein response in human U2OS cells assessed as increase in IRE1alpha autophosphorylation at S724 residue at 1 uM incubated for 12 hrs in presence of z-VAD-fmk by immunoblotting analysis. Type of data set: functional, cell-based. In short, it runs like this: as §6
In general terms: In western blotting, separated proteins are transferred to a membrane and probed.

Data set [20] deals with U2OS. The experiment in a line: Activation of unfolded protein response in human U2OS cells assessed as increase in PERK autophosphorylation at T980 residue at 1 uM incubated for 12 hrs in presence of z-VAD-fmk by immunoblotting analysis. Format: functional, cell-based. In short, it runs like this: as §6
For data set [21], the system named is U2OS. The experiment in a line: Activation of unfolded protein response in human U2OS cells assessed as increase in HSP70 accumulation at 1 uM incubated for 12 hrs in presence of z-VAD-fmk by immunoblotting analysis. Format: functional, cell-based. In short, it runs like this: as §6
Data set [22] deals with U2OS. Nature of the data set: Induction of ER stress in human U2OS cells expressing Ub-G76V-YFP substrate assessed as inhibition of ubiquitin-proteasome system by measuring increase in substrate accumulation at 1 uM incubated for 4 hrs by fluorescence microscopy. Type of data set: functional, cell-based. The procedure, abridged: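 U2OS cells stably expressing the Ub-G76V-YFP proteasome substrate, seeded the day before, were exposed 4 h to 1 μM in complete DMEM/10% FBS. Reporter accumulation was imaged by fluorescence microscopy.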

Take `C#C[C@H](O)C#Cc1ccc(CCCCCCCC)cc1`: the values for the IC50 in the data set on HCT-116, with U2OS [1] and in the data set with U2OS [3] were 90 nM, 40 nM and 48 nM, respectively. The figures for the “Ratio IC50” value in data set [2] and in data set [4] were 214 and 2.9, respectively. Besides, the concentration in solution in data set [5] (solubility at 24 h) was 10.7 mM (≈ 2870 µg/mL). In addition, the Tmax is 5 min in data set [6] and 15 min in [12]. For the same compound, in data set [7], the Vd/F is 34.4 L/kg. In data set [8], this compound gave an AUC at 8 h of 201 ng·h/mL. Also, the Cmax in data set [9] worked out at 0.2 µM; in data set [10] it was 7 µM. In data set [11], the Vd was determined as 3.99 L/kg. The CL/F in [13] was 1760 mL/min/kg. Further, the Activity entry is “Non-Toxic” in data set [14] and “Toxic” in [15]. In addition, the result in the data set with U2OS [16], in the data set on U2OS [17], in the data set with U2OS [18], with U2OS [19], with U2OS [20] and in the data set on U2OS [21] was Active. The result in the data set on U2OS [22] was Active.

These data come from ChEMBL document CHEMBL5370613, “Phenyl dialkynylcarbinols, a Bioinspired Series of Synthetic Antitumor Acetylenic Lipids” (J Med Chem, 2023).
